In ChEMBL document CHEMBL4190396, “Discovery of Novel Small-Molecule Inhibitors of NF-κB Signaling with Antiinflammatory and Anticancer Properties” (J Med Chem, 2018):
Activity calls are given as the source filed them. The rule behind the calls is not given here.

Tests used:
[1] = target: Proto-oncogene tyrosine-protein kinase Src (Homo sapiens) (UniProt P12931); assay: Inhibition of wild-type human partial length SRC (L240 to L536 residues) expressed in bacterial expression system assessed as residual activity at 10 uM by Kinomescan method relative to control
Proto-oncogene tyrosine-protein kinase Src (Homo sapiens), sequence (P12931 2-536 limits assumed): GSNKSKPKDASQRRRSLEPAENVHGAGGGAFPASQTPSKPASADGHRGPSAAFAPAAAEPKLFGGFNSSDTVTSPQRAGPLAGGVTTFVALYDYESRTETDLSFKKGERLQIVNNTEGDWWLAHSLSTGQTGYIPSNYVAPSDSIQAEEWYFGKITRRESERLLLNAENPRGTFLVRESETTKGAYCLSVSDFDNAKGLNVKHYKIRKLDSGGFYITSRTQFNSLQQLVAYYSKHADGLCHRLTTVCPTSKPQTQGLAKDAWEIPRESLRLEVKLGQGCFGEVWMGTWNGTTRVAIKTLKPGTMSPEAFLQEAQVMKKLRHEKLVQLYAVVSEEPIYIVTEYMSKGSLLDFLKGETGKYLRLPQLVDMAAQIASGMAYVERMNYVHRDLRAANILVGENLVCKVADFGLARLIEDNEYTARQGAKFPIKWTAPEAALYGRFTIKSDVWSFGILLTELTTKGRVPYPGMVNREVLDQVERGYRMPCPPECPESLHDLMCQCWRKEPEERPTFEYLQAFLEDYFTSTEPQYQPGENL

HeLa [2] = assay: Cell cycle arrest in human HeLa cells assessed as accumulation at G0/G1 phase at 10 uM after 24 hrs by propidium iodide staining based flow cytometry (reference value: 49.4%); format: functional
Summary of the method: (§1)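 HeLa cells, 3×10^5/well, attached overnight, switched to serum-free medium for synchronisation, then DMSO or 5, 10, 20 µM for 24 h; cells fixed, PI-stained, G0/G1, S and G2/M fractions by flow cytometry; n = 3, mean ± SD.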

[3] = target: T1, Toll-like receptor 7 (Homo sapiens) (UniProt Q9NYK1); assay: Inhibition of human TLR7 expressed in HEK293 cells assessed as decrease in R848-induced NF-kappaB activation-mediated SEAP production at 5 uM after 24 hrs by Quanti-blue-based assay relative to control; format: cell-based
T1 sequence (whole entry): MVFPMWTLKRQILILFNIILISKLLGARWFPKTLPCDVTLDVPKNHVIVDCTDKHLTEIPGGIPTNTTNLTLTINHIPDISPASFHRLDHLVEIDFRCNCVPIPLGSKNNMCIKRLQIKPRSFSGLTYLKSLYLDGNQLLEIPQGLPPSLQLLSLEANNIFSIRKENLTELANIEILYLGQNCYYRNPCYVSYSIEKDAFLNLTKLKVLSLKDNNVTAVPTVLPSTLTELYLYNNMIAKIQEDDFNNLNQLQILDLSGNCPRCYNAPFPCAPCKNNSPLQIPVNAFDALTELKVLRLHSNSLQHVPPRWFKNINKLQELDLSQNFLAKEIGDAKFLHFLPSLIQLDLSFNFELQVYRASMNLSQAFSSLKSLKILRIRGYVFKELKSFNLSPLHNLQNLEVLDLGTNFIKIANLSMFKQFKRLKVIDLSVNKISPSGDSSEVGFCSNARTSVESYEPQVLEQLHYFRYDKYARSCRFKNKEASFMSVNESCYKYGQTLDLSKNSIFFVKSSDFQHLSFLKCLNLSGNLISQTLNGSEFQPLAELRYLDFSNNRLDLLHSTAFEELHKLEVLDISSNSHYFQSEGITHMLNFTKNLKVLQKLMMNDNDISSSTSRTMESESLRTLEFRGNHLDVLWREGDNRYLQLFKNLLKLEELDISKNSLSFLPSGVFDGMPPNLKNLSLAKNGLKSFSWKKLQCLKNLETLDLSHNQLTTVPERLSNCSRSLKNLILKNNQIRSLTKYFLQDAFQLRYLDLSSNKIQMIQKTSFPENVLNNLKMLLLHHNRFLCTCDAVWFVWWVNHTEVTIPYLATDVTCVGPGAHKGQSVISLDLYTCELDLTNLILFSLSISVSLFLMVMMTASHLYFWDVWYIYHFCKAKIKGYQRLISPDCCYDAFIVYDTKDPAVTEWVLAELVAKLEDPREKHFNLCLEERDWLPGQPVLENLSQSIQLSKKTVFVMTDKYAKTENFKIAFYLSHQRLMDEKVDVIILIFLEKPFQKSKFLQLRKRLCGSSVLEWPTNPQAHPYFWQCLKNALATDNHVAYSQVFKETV

[4] = target: Proto-oncogene tyrosine-protein kinase Src (Homo sapiens) (UniProt P12931); assay: Inhibition of SRC (unknown origin) at 5 uM using KVEKIGEGTYGVVYK-amide as substrate by ADP-Glo kinase assay relative to control
HeLa [5] = assay: Cell cycle arrest in human HeLa cells assessed as accumulation at G2/M phase at 20 uM after 24 hrs by propidium iodide staining based flow cytometry (reference value: 15.7%); format: functional; summary of the method: as §1
[6] = target: Interleukin-1 receptor type 1 (Homo sapiens, UniProt P14778); assay: Inhibition of IL1R in TLR null HEK-blue cells assessed as decrease in IL-1beta-stimulated NF-kappaB activation-mediated SEAP production after 24 hrs by Quanti-blue-based assay; format: cell-based
Interleukin-1 receptor type 1, sequence (P14778 whole entry): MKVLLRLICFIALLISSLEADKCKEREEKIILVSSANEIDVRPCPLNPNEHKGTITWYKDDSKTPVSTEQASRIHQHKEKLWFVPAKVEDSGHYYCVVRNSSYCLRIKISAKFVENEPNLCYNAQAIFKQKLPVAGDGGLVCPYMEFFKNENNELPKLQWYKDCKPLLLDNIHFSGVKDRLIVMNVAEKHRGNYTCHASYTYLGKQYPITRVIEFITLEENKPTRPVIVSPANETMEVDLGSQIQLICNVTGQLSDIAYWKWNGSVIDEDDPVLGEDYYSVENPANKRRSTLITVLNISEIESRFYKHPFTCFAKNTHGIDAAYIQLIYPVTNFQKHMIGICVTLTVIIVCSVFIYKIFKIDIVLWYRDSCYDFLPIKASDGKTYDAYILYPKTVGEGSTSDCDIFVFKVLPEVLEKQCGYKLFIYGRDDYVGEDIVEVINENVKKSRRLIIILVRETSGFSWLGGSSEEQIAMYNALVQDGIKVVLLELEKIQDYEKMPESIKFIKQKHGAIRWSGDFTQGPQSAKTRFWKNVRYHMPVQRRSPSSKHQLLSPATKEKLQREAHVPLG

[7] = target: Toll-like receptor 5 (Homo sapiens) (UniProt O60602); assay: Antagonist activity at human TLR5 expressed in HEK293 cells assessed as decrease in flagellin-induced NF-kappaB activation-mediated SEAP production at 10^-9 to 10^-5 M after 24 hrs by Quanti-blue-based assay; format: cell-based
Toll-like receptor 5 (Homo sapiens), sequence (O60602 whole entry): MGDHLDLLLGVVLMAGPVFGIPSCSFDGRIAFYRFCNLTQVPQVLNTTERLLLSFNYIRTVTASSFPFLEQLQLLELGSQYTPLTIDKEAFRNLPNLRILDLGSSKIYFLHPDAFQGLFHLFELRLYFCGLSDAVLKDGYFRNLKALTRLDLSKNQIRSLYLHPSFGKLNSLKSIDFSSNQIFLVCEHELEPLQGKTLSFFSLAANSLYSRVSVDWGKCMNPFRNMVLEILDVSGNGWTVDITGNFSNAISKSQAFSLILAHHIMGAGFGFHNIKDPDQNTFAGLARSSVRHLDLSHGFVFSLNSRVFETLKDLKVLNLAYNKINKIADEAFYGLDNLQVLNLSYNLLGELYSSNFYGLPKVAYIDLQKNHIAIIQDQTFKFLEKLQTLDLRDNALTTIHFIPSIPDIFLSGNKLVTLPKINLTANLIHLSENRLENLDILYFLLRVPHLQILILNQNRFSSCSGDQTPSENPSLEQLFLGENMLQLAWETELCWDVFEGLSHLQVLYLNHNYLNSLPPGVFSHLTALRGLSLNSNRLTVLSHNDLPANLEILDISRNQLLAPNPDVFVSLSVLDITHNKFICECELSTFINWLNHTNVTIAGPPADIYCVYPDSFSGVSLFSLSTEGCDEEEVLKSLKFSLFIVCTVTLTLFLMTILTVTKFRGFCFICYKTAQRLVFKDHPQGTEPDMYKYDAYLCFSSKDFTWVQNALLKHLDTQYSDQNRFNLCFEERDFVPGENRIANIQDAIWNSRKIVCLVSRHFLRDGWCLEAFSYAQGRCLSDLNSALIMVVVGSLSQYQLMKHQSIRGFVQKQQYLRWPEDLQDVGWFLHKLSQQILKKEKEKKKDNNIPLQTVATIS
Summary of the method: (§2)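 HEK293 cells stably carrying a human TLR plus an NF-κB-driven SEAP reporter, seeded 5×10^4/well for 24 h at 37 °C, then stimulated: Pam3CSK4 100 µg/mL (TLR1/2), Pam2CSK4 100 µg/mL, poly I:C 5 µg/mL (TLR3), LPS 20 ng/mL (TLR4), flagellin 100 ng/mL (TLR5), R848 1 µg/mL (TLR7, TLR8), CpG-ODN2006 1 µg/mL (TLR9). After 24 h with compound, supernatant mixed with QUANTI-Blue, 1 h 37 °C, OD 620 nm.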

HeLa [8] = assay: Cell cycle arrest in human HeLa cells assessed as accumulation at G2/M phase at 5 uM after 24 hrs by propidium iodide staining based flow cytometry (reference value: 15.7%); format: functional; summary of the method: as §1
[9] = target: Toll-like receptor 8 (Homo sapiens) (UniProt Q9NR97); assay: Antagonist activity at human TLR8 expressed in HEK293 cells assessed as decrease in R848-induced NF-kappaB activation-mediated SEAP production at 10^-9 to 10^-5 M after 24 hrs by Quanti-blue-based assay; format: cell-based; summary of the method: as §2
Toll-like receptor 8 (Homo sapiens), sequence (Q9NR97 whole entry): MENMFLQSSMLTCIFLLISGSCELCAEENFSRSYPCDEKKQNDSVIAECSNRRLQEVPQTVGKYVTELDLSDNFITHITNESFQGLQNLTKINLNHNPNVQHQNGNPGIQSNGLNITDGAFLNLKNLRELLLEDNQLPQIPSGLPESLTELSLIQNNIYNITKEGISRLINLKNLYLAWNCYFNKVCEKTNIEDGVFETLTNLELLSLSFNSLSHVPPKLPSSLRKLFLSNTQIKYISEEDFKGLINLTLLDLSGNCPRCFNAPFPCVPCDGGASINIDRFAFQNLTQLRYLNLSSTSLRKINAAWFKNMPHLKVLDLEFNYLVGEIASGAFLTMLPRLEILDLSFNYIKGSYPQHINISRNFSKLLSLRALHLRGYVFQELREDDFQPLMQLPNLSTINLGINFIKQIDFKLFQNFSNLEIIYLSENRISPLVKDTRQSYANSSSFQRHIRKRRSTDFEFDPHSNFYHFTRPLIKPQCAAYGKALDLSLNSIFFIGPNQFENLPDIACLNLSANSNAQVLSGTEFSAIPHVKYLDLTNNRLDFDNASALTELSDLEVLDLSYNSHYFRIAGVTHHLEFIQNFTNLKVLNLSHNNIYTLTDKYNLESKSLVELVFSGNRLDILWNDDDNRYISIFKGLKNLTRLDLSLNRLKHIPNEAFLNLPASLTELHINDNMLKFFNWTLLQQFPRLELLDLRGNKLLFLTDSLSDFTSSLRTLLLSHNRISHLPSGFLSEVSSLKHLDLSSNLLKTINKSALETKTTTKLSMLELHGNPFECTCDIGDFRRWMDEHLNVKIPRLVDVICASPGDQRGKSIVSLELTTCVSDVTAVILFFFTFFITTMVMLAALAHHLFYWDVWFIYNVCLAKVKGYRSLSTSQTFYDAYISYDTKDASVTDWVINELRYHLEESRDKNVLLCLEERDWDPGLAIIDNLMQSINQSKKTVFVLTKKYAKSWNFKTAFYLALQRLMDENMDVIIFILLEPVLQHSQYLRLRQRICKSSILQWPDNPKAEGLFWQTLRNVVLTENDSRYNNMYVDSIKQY

HeLa [10] = assay: Cell cycle arrest in human HeLa cells assessed as accumulation at G0/G1 phase at 5 uM after 24 hrs by propidium iodide staining based flow cytometry (reference value: 49.4%); format: functional; summary of the method: as §1
Protein kinase C (PKC) = assay: (§3) Inhibition of PKC in TLR null HEK-blue cells assessed as inhibition of PMA-induced NF-kappaB activation-mediated SEAP production after 24 hrs by Quanti-blue-based assay; format: cell-based, Homo sapiens
[11] = target: Protein kinase C (PKC) (Homo sapiens) (UniProt O94806+P41743+P17252+P05129+Q05655+P05771+Q05513+Q02156+P24723+Q15139+Q04759); assay: as §3; format: cell-based
[12] = target: Toll-like receptor 4 (Homo sapiens) (UniProt O00206); assay: Antagonist activity at human TLR4 expressed in HEK293 cells assessed as decrease in LPS-induced NF-kappaB activation-mediated SEAP production at 10^-9 to 10^-5 M after 24 hrs by Quanti-blue-based assay; format: cell-based; summary of the method: as §2
Toll-like receptor 4 (Homo sapiens), sequence (O00206 whole entry): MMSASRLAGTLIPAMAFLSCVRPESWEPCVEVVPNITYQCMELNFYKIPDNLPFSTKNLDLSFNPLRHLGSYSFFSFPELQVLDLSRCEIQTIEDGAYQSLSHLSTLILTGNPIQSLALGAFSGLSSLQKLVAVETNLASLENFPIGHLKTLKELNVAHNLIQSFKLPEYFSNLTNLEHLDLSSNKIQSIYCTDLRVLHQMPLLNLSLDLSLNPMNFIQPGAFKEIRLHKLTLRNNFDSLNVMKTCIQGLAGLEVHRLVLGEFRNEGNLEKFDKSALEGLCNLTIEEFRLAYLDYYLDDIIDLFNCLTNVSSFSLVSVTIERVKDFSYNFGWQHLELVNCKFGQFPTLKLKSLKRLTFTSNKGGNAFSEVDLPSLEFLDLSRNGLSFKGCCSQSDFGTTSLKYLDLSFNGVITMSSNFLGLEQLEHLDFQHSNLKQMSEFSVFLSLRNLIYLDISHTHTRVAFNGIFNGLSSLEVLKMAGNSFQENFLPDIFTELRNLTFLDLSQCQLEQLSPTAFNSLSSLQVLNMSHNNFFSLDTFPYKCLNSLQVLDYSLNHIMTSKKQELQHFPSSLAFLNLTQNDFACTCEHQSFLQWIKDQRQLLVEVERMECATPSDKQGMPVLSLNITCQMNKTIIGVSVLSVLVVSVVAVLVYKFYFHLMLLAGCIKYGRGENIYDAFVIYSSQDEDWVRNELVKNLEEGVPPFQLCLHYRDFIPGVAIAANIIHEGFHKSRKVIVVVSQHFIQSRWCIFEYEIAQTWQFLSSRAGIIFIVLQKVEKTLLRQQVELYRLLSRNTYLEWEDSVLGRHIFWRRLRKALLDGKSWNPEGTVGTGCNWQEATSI

RAW264.7 = assay: Inhibition of LPS-induced PI3K phosphorylation in mouse RAW264.7 cells at 1 to 10 uM preincubated for 1 hr followed by LPS stimulation for 15 to 30 mins by Western blot method; format: cell-based
Summary of the method: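 RAW 264.7 cells, 3×10^6 per dish overnight, pretreated 1 h with 1, 5 or 10 µM, then LPS 100 ng/mL for 15 or 30 min; nuclear/cytoplasmic lysates (20–30 µg) run on 10% SDS-PAGE, immunoblotted for phospho/total proteins, GAPDH loading control, ECL, densitometry; three independent experiments.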

HeLa [13] = assay: Cell cycle arrest in human HeLa cells assessed as accumulation at G0/G1 phase at 20 uM after 24 hrs by propidium iodide staining based flow cytometry (reference value: 49.4%); format: functional; summary of the method: as §1

SMILES: O=C(NNC(=O)c1csc(-c2ccc(Cl)cc2Cl)n1)c1ccccn1
- Activity [1]: 75%
- Activity (HeLa [2]): 54.7%
- inhibition [3]: 99.6%
- inhibition [4]: < 50%
- Activity (HeLa [5]): 3.9%
- IC50 [6]: 720 nM
- inhibition [7]: Active
- Activity (HeLa [8]): 13.8%
- inhibition [9]: Active
- Activity (HeLa [10]): 37.8%
- IC50 (Protein kinase C (PKC)): 370 nM
- inhibition [11]: Dose-dependent effect
- inhibition [12]: Active
- inhibition (RAW264.7): Active
- Activity (HeLa [13]): 67%
